According to ChEMBL document CHEMBL1146654, “3-(7-Azaindolyl)-4-arylmaleimides as potent, selective inhibitors of glycogen synthase kinase-3” (Bioorg Med Chem Lett, 2004):

Legend:
[1] = biological target: CDK6/cyclin D3 (Homo sapiens) (UniProt P30281+Q00534); experiment: Inhibition of Cyclin-dependent kinase 6-cyclin D3; type: protein-complex assay; design: scale not given: the % may be the effect or the level left
Rattus norvegicus = species: Rattus norvegicus; experiment: Inhibition of AMP-activated Protein Kinase; design: scale not given: the % may be the effect or the level left
[2] = biological target: Mitogen-activated protein kinase 9 (Homo sapiens) (UniProt P45984); experiment: Inhibition of c-Jun N-terminal kinase 2-alpha 2; design: scale not given: the % may be the effect or the level left
[3] = biological target: Mitogen-activated protein kinase 10 (Rattus norvegicus) (UniProt P49187); experiment: Inhibition of c-Jun N-terminal kinase 3; design: scale not given: the % may be the effect or the level left
[4] = biological target: T1, Inhibitor of nuclear factor kappa-B kinase subunit alpha (Homo sapiens) (UniProt O15111); experiment: Inhibition of I kappa-B kinase alpha; design: scale not given: the % may be the effect or the level left
T1 sequence (whole entry): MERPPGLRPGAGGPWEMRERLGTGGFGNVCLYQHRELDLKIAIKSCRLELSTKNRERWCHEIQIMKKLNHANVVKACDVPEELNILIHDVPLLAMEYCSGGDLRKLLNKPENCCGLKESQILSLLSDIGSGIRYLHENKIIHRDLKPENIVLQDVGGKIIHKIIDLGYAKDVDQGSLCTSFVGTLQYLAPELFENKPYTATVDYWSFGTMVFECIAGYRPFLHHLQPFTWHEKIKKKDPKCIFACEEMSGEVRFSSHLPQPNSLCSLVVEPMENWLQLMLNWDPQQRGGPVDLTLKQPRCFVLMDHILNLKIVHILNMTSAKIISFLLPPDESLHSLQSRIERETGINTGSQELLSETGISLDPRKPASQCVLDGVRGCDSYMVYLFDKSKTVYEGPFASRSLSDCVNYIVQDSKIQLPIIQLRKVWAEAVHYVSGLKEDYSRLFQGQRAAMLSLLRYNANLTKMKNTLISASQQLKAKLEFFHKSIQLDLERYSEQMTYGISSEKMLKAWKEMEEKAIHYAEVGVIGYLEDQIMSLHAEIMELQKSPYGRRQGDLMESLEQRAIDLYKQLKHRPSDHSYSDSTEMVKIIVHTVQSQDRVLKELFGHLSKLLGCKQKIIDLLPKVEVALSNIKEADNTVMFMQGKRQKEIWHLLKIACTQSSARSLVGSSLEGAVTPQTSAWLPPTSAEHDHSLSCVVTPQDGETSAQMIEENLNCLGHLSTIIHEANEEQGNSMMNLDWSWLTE

[5] = biological target: Ribosomal protein S6 kinase alpha-5 (Homo sapiens, UniProt O75582); experiment: Inhibition of MSK-1 kinase; design: scale not given: the % may be the effect or the level left
[6] = biological target: T2, MAP kinase-activated protein kinase 5 (Homo sapiens) (UniProt Q8IW41); experiment: Inhibition of PRAK, MAPK5; design: scale not given: the % may be the effect or the level left
T2 sequence (whole entry): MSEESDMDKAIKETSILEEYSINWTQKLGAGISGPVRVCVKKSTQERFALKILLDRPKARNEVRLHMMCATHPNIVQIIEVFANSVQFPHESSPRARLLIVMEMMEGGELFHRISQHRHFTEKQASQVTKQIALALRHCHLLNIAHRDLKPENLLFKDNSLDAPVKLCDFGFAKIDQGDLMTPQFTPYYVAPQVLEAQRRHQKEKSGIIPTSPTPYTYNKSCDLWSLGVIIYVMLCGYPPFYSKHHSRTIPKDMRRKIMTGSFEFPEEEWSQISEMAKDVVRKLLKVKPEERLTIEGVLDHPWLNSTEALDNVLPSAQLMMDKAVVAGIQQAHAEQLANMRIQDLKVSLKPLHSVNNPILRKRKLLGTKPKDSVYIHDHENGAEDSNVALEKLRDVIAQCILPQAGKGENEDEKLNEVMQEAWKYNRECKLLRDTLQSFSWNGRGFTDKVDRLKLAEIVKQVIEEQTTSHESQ

[7] = biological target: Cyclin-dependent kinase 1/cyclin B (Homo sapiens) (UniProt P06493+P14635+Q8WWL7+O95067); experiment: Inhibition of cyclin-dependent kinase 1-cyclin B; type: protein-complex assay; design: scale not given: the % may be the effect or the level left
[8] = biological target: Protein kinase C alpha type (Homo sapiens, UniProt P17252); experiment: Inhibitory activity of 10 uM compound against protein kinase C-alpha using histone as substrate
[9] = biological target: Tyrosine-protein kinase Fes/Fps (Homo sapiens) (UniProt P07332); experiment: Inhibition of Fes kinase; design: scale not given: the % may be the effect or the level left
Sequence of Tyrosine-protein kinase Fes/Fps (Homo sapiens) (P07332 whole entry): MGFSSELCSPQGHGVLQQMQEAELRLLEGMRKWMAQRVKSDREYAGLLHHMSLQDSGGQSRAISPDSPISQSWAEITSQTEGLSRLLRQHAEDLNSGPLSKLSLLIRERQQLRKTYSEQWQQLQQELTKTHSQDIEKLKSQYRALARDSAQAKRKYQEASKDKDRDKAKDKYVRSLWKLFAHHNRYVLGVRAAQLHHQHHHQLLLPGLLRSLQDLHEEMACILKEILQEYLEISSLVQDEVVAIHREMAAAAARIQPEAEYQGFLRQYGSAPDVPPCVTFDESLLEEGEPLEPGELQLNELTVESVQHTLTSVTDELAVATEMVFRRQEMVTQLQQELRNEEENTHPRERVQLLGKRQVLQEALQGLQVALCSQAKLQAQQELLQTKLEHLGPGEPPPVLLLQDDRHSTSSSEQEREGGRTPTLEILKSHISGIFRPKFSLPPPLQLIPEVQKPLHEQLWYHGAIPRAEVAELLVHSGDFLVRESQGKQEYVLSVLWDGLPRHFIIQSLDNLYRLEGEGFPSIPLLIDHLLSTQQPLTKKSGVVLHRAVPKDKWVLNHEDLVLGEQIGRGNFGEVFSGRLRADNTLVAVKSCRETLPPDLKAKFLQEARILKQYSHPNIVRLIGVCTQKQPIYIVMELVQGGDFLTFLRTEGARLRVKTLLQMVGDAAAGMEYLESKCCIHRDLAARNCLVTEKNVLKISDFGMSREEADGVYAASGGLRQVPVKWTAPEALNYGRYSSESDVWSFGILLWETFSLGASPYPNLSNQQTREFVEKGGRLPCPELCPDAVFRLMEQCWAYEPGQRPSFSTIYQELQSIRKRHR

[10] = biological target: T3, Serine/threonine-protein kinase Chk1 (Homo sapiens) (UniProt O14757); experiment: Inhibition of Serine/threonine-protein kinase Chk1; design: scale not given: the % may be the effect or the level left
T3 sequence (whole entry): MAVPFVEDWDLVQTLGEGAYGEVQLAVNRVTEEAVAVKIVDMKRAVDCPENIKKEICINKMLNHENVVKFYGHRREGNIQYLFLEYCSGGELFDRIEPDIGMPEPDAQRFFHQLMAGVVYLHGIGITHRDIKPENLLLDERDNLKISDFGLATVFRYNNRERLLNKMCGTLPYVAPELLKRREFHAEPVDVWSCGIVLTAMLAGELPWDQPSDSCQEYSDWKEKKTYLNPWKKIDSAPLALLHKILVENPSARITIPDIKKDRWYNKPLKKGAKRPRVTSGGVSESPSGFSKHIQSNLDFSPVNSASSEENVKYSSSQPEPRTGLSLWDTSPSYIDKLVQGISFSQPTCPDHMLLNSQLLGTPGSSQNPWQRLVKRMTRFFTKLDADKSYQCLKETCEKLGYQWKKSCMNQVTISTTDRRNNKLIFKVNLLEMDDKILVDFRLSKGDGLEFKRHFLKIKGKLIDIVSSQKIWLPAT

[11] = biological target: T4, Protein kinase C beta type (Homo sapiens, UniProt P05771); experiment: Inhibition of PKCbetaII; design: scale not given: the % may be the effect or the level left
Target sequence in this assay (P05771 2-671 limits assumed): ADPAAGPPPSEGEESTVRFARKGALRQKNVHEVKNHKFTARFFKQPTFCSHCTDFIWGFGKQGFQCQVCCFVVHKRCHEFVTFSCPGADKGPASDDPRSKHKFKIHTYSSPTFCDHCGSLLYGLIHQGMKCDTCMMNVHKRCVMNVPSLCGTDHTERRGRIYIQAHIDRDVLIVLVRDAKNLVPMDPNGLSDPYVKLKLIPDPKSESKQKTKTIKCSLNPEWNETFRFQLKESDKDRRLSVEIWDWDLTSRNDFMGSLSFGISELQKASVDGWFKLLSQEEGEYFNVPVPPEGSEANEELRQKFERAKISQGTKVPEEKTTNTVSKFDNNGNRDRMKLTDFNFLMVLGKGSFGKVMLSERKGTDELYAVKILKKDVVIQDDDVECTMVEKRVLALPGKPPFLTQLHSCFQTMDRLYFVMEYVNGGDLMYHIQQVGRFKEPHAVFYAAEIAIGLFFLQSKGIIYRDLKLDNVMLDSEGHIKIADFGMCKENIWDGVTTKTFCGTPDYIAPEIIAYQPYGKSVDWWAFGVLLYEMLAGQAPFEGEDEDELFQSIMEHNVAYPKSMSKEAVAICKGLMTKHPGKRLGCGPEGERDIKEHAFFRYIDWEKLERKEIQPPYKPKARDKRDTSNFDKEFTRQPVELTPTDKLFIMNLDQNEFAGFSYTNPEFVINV

[12] = biological target: Tyrosine-protein kinase Lck (Homo sapiens) (UniProt P06239); experiment: Inhibition of p56 Lck tyrosine kinase; design: scale not given: the % may be the effect or the level left
Sequence of Tyrosine-protein kinase Lck (Homo sapiens) (P06239 2-509 limits assumed): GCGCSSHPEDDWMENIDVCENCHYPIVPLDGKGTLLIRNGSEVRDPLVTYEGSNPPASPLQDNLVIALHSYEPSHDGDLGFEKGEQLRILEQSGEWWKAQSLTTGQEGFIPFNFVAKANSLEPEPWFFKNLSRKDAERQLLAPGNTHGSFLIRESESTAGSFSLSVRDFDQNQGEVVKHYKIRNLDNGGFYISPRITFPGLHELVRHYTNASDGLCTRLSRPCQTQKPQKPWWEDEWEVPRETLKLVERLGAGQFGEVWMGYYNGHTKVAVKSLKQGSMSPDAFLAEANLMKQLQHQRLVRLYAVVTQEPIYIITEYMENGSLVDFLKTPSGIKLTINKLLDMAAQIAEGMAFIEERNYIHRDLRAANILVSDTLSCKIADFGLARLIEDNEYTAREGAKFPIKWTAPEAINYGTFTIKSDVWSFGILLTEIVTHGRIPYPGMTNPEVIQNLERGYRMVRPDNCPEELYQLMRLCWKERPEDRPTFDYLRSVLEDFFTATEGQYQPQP

[13] = biological target: Platelet-derived growth factor receptor beta (Homo sapiens) (UniProt P09619); experiment: Inhibition of PDGFRbeta; design: scale not given: the % may be the effect or the level left
Sequence of Platelet-derived growth factor receptor beta (Homo sapiens) (P09619 whole entry): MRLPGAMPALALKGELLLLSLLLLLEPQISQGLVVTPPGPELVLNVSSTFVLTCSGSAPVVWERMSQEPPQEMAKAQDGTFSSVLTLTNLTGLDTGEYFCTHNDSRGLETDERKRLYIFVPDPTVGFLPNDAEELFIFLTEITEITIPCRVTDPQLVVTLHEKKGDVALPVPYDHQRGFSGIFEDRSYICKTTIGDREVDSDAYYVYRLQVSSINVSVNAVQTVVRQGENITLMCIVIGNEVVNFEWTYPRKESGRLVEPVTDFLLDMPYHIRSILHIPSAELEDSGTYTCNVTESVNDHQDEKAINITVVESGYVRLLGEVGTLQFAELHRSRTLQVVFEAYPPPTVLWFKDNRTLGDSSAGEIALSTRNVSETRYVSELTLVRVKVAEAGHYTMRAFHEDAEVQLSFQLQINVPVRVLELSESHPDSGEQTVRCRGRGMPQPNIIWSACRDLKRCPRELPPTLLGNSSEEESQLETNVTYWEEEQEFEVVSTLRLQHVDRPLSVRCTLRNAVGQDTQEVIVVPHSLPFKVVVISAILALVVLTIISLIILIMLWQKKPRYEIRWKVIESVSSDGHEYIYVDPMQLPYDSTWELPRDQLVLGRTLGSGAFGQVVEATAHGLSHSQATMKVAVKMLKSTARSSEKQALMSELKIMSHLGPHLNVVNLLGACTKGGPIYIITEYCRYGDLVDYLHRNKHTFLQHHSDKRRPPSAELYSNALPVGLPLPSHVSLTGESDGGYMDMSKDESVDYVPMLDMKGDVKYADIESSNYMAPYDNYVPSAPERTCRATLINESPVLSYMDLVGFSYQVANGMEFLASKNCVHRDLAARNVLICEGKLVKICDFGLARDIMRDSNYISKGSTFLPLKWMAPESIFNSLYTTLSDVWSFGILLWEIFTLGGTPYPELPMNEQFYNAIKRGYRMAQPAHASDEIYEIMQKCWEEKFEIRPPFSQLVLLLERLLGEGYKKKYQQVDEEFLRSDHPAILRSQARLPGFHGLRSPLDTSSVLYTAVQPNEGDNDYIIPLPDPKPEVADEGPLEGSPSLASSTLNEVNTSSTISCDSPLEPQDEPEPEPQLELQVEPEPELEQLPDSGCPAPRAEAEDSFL

[14] = biological target: Protein kinase C theta type (Homo sapiens) (UniProt Q04759); experiment: Inhibition of PKCtheta; design: scale not given: the % may be the effect or the level left
[15] = biological target: T5, Ribosomal protein S6 kinase alpha-3 (Homo sapiens, UniProt P51812); experiment: (§1) Inhibition of Ribosomal S6 kinase 3
T5 sequence (P51812 whole entry): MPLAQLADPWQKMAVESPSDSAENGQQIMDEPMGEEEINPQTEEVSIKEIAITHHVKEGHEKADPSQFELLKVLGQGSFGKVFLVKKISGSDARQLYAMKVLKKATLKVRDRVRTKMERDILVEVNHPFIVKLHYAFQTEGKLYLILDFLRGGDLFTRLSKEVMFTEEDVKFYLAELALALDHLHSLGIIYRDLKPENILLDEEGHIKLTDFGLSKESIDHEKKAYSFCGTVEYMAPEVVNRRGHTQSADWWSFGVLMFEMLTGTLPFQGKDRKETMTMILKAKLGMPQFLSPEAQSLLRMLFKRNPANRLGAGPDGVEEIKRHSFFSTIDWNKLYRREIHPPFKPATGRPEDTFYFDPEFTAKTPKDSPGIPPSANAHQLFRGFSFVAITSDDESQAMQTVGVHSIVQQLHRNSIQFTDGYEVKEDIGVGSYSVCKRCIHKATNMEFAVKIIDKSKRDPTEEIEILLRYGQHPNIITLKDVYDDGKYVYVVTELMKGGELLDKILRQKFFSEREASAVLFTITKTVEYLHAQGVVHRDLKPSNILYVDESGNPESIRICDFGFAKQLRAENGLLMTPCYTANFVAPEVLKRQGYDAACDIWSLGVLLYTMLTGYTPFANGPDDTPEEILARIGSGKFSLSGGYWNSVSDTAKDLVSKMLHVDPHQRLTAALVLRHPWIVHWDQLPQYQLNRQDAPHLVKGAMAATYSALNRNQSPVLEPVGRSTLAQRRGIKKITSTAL

[16] = biological target: MAP kinase-activated protein kinase 2 (Homo sapiens) (UniProt P49137); experiment: Inhibition of MAP kinase-activated protein kinase 2; design: scale not given: the % may be the effect or the level left
[17] = biological target: T6, Glycogen synthase kinase-3 beta (Homo sapiens, UniProt P49841); experiment: Inhibition of glycogen synthase kinase-3 beta; design: scale not given: the % may be the effect or the level left
Target sequence in this assay (P49841 whole entry, looked up): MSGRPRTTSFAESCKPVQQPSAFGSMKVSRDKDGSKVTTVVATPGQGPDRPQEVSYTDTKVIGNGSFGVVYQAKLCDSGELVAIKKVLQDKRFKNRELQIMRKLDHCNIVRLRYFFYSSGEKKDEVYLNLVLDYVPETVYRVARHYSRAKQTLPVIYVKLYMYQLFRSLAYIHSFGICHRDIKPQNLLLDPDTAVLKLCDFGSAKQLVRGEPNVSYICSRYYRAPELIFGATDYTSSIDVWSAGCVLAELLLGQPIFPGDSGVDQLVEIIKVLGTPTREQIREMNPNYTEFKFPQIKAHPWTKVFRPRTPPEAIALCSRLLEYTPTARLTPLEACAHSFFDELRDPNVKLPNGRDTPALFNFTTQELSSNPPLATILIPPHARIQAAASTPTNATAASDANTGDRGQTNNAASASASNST

[18] = biological target: T4, Protein kinase C beta type; experiment: Inhibitory concentration against human protein kinase C-betaII using histone as substrate
Mus musculus = species: Mus musculus; experiment: Inhibition of Abl kinase; design: scale not given: the % may be the effect or the level left
[19] = biological target: Tyrosine-protein kinase Fyn (Homo sapiens) (UniProt P06241); experiment: Inhibition of Fyn protein kinase; design: scale not given: the % may be the effect or the level left
[20] = biological target: Cyclin-dependent kinase 2/cyclin E (Homo sapiens) (UniProt P24864+P24941+O96020); experiment: Inhibition of CDK2/cyclin E; type: protein-complex assay; design: scale not given: the % may be the effect or the level left
[21] = biological target: Dual specificity mitogen-activated protein kinase kinase 1 (Homo sapiens) (UniProt Q02750); experiment: Inhibition of mitogen activated protein kinase kinase 1; design: scale not given: the % may be the effect or the level left
[22] = biological target: T5, Ribosomal protein S6 kinase alpha-3; experiment: as §1; design: scale not given: the % may be the effect or the level left
[23] = biological target: T6, Glycogen synthase kinase-3 beta; experiment: Effective concentration of compound against glycogen synthase kinase-3 in HEK293 cells; type: functional, cell-based
Summary of the method: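 HEK293 cells exposed to compound; glycogen synthase activity then measured in cell extracts as ¹⁴C-UDP glucose incorporation into glycogen. EC₅₀ averaged from triplicate determinations.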
Target sequence in this assay (P49841 whole entry): as the sequence (P49841 whole entry, looked up) above

COCCCn1cc(C2=C(c3ccccc3O)C(=O)NC2=O)c2cccnc21
Activity [1]: 50%
Activity (Rattus norvegicus): 68%
Activity [2]: 63%
Activity [3]: 52%
Activity [4]: 83%
Activity [5]: 57%
Activity [6]: 82%
Activity [7]: 9%
inhibition [8]: < 50%
Activity [9]: 79%
Activity [10]: 78%
Activity [11]: 32%
Activity [12]: 84%
Activity [13]: 96%
Activity [14]: 46%
IC50 [15]: 2000 nM
Activity [16]: 97%
Activity [17]: 1%
IC50 [18]: 4360 nM
Activity (Mus musculus): 86%
Activity [19]: 94%
Activity [20]: 11%
Activity [21]: 94%
Activity [22]: 33%

COc1ccccc1C1=C(c2cn(CCCNC(=O)OC(C)(C)C)c3ncccc23)C(=O)NC1=O
EC50 [23]: 40 nM
Activity [1]: 24%
Activity (Rattus norvegicus): 64%
Activity [2]: 84%
Activity [3]: 68%
Activity [4]: 89%
Activity [5]: 61%
Activity [6]: 57%
Activity [7]: 3%
inhibition [8]: < 50%
Activity [9]: 87%
Activity [10]: 95%
Activity [11]: 15%
Activity [12]: 67%
Activity [13]: 93%
Activity [14]: 71%
IC50 [15]: 640 nM
Activity [17]: 0%
IC50 [18]: 2260 nM
Activity (Mus musculus): 91%
Activity [19]: 63%
Activity [20]: 3%
Activity [21]: 100%
Activity [22]: 24%

O=C1NC(=O)C(c2cn(CCCO)c3ncccc23)=C1c1ncc(C(F)(F)F)cc1Cl
EC50 [23]: 620 nM
Activity [1]: 59%
Activity (Rattus norvegicus): 74%
Activity [2]: 93%
Activity [3]: 76%
Activity [4]: 76%
Activity [6]: 59%
Activity [7]: 34%
inhibition [8]: < 50%
Activity [9]: 81%
Activity [10]: 73%
Activity [11]: 70%
Activity [12]: 82%
Activity [13]: 77%
Activity [14]: 66%
Activity [16]: 85%
Activity [17]: 3%
Activity (Mus musculus): 93%
Activity [19]: 89%
Activity [20]: 30%
Activity [21]: 74%
Activity [22]: 60%
